The source made the active and inactive calls. The calls are words filed in the database; no cut-off is given here.
Tests used:
[1] = target: T1, Melanocyte-stimulating hormone receptor (Homo sapiens, UniProt Q01726); assay: In vitro inhibitory concentration against human Melanocortin 1 receptor (MC1R)
[2] = target: T1, Melanocyte-stimulating hormone receptor; assay: In vitro effective concentration towards human Melanocortin 1 receptor (MC1R) in SPA-based cAMP assay in melanoma cells; format: cell-based
[3] = target: T1, Melanocyte-stimulating hormone receptor; assay: In vitro intrinsic activity against human Melanocortin 1 receptor (MC1R)
Melanocortin receptor 5 [4] = target: T2, Melanocortin receptor 5 (Homo sapiens, UniProt P33032); assay: In vitro effective concentration towards human Melanocortin 5 receptor (MC5R) was determined by a SPA-based cAMP assay in melanoma cells; format: cell-based
T2 sequence (P33032 whole entry): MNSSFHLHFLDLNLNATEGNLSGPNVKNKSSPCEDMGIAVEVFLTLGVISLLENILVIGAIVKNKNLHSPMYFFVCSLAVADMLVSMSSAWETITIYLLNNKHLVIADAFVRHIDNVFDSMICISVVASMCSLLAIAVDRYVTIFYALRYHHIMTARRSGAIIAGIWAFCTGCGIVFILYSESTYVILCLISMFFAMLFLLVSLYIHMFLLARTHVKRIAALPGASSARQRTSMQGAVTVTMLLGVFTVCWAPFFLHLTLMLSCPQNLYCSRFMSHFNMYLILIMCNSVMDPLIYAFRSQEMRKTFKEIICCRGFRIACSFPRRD

Melanocortin receptor 3 [5] = target: T3, Melanocortin receptor 3 (Homo sapiens, UniProt P41968); assay: In vitro effective concentration towards human Melanocortin 3 receptor (MC3R) was determined by a SPA-based cAMP assay in melanoma cells; format: cell-based
T3 sequence (P41968 whole entry): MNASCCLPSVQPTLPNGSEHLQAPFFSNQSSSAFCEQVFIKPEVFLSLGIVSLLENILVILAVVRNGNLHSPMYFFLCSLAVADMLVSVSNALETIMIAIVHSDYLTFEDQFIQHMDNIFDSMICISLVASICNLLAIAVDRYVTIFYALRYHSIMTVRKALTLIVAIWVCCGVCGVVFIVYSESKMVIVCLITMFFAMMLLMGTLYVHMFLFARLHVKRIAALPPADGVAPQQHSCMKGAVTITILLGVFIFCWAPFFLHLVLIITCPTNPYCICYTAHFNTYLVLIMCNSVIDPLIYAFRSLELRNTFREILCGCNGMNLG

Melanocortin receptor 4 [6] = target: T4, Melanocortin receptor 4 (Homo sapiens, UniProt P32245); assay: In vitro effective concentration towards human Melanocortin 4 receptor (MC4R) was determined by a SPA-based cAMP assay in melanoma cells; format: cell-based
T4 sequence (P32245 whole entry): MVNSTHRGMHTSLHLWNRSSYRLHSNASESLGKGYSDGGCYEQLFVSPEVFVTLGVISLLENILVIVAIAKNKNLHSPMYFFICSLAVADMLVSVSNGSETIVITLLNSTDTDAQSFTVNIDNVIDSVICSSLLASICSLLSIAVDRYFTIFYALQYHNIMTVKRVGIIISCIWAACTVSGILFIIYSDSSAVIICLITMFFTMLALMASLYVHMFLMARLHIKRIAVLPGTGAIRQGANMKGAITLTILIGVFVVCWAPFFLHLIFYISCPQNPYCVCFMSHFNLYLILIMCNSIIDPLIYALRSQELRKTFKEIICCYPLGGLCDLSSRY

Melanocortin receptor 3 [7] = target: T3, Melanocortin receptor 3; assay: In vitro intrinsic activity against human Melanocortin 3 receptor (MC3R)
Melanocortin receptor 5 [8] = target: T2, Melanocortin receptor 5; assay: In vitro intrinsic activity against human Melanocortin 5 receptor (MC5R)
How it was run: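 A SPA-based cAMP assay was run in CHO cells overexpressing human MC-5R. EC50 and intrinsic activity (%) are given ± SEM.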

Melanocortin receptor 4 [9] = target: T4, Melanocortin receptor 4; assay: In vitro intrinsic activity against human Melanocortin 4 receptor (MC4R)
[10] = Cmax value was evaluated in mice by intravenous administration of 6.8 umol/kg dose; format: ADME, organism-based; design: dose 6.8 umol/kg, route intravenous; settings: mouse, in vivo
How it was run: (§1)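 Balb/c mice (n = 3) given a single intravenous dose of 6.8 μmol/kg in 50:50 PEG400–water, with plasma pharmacokinetic parameters derived from the concentration–time profile.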

[11] = MRT value was determined by intravenous administration of 6.8 umol/kg dose in mice; format: ADME, organism-based; settings: mouse, in vivo; how it was run: as §1
[12] = Cl value was determined by intravenous administration of 6.8 umol/kg dose in mice; format: ADME, organism-based; settings: mouse, in vivo; how it was run: as §1
Melanocortin receptor 3 [13] = target: T3, Melanocortin receptor 3; assay: In vitro inhibitory concentration against human Melanocortin 3 receptor (MC3R)
[14] = Half life by intravenous administration of 6.8 umol/kg dose in mice; format: ADME, organism-based; settings: mouse, in vivo; how it was run: as §1
[15] = Vss value was determined by intravenous administration of 6.8 umol/kg dose in mice; format: ADME, organism-based; settings: mouse, in vivo, read-out: Vss; how it was run: as §1
Melanocortin receptor 3 [16] = target: T3, Melanocortin receptor 3; assay: In vitro effective concentration towards human Melanocortin-3 receptor (MC3R) was determined by a SPA-based cAMP assay in melanoma cells; format: cell-based

Compound | IC50 [1] | EC50 [2] | Intrinsic activity [3] | EC50 (Melanocortin receptor 5 [4]) | EC50 (Melanocortin receptor 4 [6]) | Intrinsic activity (Melanocortin receptor 3 [7]) | Intrinsic activity (Melanocortin receptor 5 [8]) | Intrinsic activity (Melanocortin receptor 4 [9]) | further results
CCCC(=O)C1(c2ccccc2)CCN(C(=O)[C@@H](Cc2ccc(OC)cc2)NC(=O)[C@H](N)Cc2cncn2C)CC1 | 1500 nM | 510 nM | 34% | – | – | – | – | – | –
CCCC(=O)C1(c2ccccc2)CCN(C(=O)[C@@H](Cc2ccc(OC)cc2)NC(=O)[C@@H](Cc2c[nH]cn2)NC(C)=O)CC1 | 5.1 nM | 0.35 nM | 96% | 3900 nM | 23 nM | 90% | 90% | 96% | EC50 (Melanocortin receptor 3 [5]): 2200 nM
CCCC(=O)C1(c2ccccc2)CCN(C(=O)[C@@H](Cc2ccc(OC)cc2)NC(=O)[C@@H](N)Cc2cnc[nH]2)CC1 | 1300 nM | 400 nM | – | – | – | – | – | – | –
CCCC(=O)C1(c2ccccc2)CCN(C(=O)[C@@H](Cc2ccc(OC)cc2)NC(=O)[C@H](N)Cc2cnc[nH]2)CC1 | 32 nM | 1.5 nM | – | 10000 nM | 630 nM | – | – | – | EC50 (Melanocortin receptor 3 [5]): 1700 nM
CCCC(=O)C1(c2ccccc2)CCN(C(=O)[C@@H](Cc2ccc(OC)cc2)NC(=O)[C@@H](N)Cc2c[nH]cn2)CC1 | – | – | 67% | – | – | – | – | – | –
CCCC(=O)C1(c2ccccc2)CCN(C(=O)[C@@H](Cc2ccc(OC)cc2)NC(=O)CCc2c[nH]cn2)CC1 | – | – | 97% | – | – | 85% | 32% | 92% | –
CCCC(=O)C1(c2ccccc2)CCN(C(=O)[C@@H](Cc2ccc(OC)cc2)NC(=O)[C@@H](N)Cc2cncn2C)CC1 | 120 nM | 28 nM | 92% | 4400 nM | 2600 nM | 2.1% | 15% | 39% | Cmax [10]: 2200 nM; MRT [11]: 1.2 h; clearance [12]: 110 mL/min/kg; NA (Melanocortin receptor 3 [13]): inactive; half-life [14]: 1.5 h; Vd [15]: 8.2 L/kg
CCCC(=O)C1(c2ccccc2)CCN(C(=O)[C@@H](Cc2ccc(OC)cc2)NC(=O)[C@H](O)Cc2cnc[nH]2)CC1 | 5.5 nM | 3.8 nM | – | 2700 nM | 77 nM | – | – | – | EC50 (Melanocortin receptor 3 [16]): 3900 nM
CCCC(=O)C1(c2ccccc2)CCN(C(=O)[C@@H](Cc2ccc(OC)cc2)NC(=O)[C@H](N)Cc2c[nH]cn2)CC1 | – | – | 93% | – | – | 98% | 40% | 103% | –
CCCC(=O)C1(c2ccccc2)CCN(C(=O)[C@@H](Cc2ccc(OC)cc2)NC(=O)[C@@H](Cc2cnc[nH]2)NC(=O)c2ccccc2)CC1 | 3.1 nM | 0.19 nM | – | 2100 nM | 2.9 nM | – | – | – | EC50 (Melanocortin receptor 3 [5]): 250 nM
CCCC(=O)C1(c2ccccc2)CCN(C(=O)[C@@H](Cc2ccc(OC)cc2)NC(=O)CCc2cnc[nH]2)CC1 | 18 nM | 2.5 nM | – | 9400 nM | 840 nM | – | – | – | EC50 (Melanocortin receptor 3 [5]): 7000 nM
CCCC(=O)C1(c2ccccc2)CCN(C(=O)[C@@H](Cc2ccc(OC)cc2)NC(=O)[C@H](O)Cc2c[nH]cn2)CC1 | – | – | 90% | – | – | 85% | 20% | 95% | –
COc1ccc(C[C@@H](NC(=O)[C@H]2Cc3ccccc3CN2)C(=O)N2CCC3(CC2)CN(S(C)(=O)=O)c2ccccc23)cc1 | – | 220 nM | 80% | – | 40 nM | – | – | 95% | –
CCCC(=O)C1(c2ccccc2)CCN(C(=O)[C@@H](Cc2ccc(OC)cc2)NC(=O)[C@@H](Cc2c[nH]cn2)NC(=O)c2ccccc2)CC1 | – | – | 98% | – | – | 100% | 65% | 95% | –

— ChEMBL document CHEMBL1136734, “Discovery of tyrosine-based potent and selective melanocortin-1 receptor small-molecule agonists with anti-inflammatory properties” (J Med Chem, 2003)
